# Assay outcomes from PubChem BioAssay.
# These entries were drawn from the full list.
# PGC1a Ac signal – compounds raising PGC1a acetylation signal, primary screen, PGC1a modulator project, cell-based, U2OS, AlphaScreen, signal-increasing mode | overnight | 0.21% of 350,000 active | activation, % at 15.6 µM;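 active = every replicate reaching activation of at least 50%, whatever the mean replicate activation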;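 also: hits raise the AlphaScreen acetylation signal above neutral controls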
#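 Incubation: overnight compound treatment, 37 °C. System: U2OS cells transduced with flag-tagged PGC1a and GCN5 acetyltransferase. Detection: AlphaScreen lysate read. Compound: single-point compound dosing.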
# * marks the source's active call; other numbers are inactive results.
SMILES,PGC1a Ac signal
CC1=C(C(=O)OC(C)(C)C)C(c2ccc3ccccc3c2)NC(=O)N1C (stereo unspecified),-65.5
COC1=CC(=O)c2c(ccc3ncnc(N)c23)C1=O,-66.1
Fc1ccc(CO/N=C/C2=C(Cl)c3ccccc3CC2)cc1,-79.1
Cc1ccc(CC2(C)C(=O)Nc3c(Cl)ccc(Cl)c32)cc1 (stereo unspecified),158.9*
CCOC(=O)N1CCC(N(CCN(C)C)C(=S)Nc2cccc(OC)c2)CC1,-44.8
OCC1(Cc2ccc(F)cc2F)CCCN(Cc2ccc(Cl)cc2)C1 (stereo unspecified),-46.1
CC(C)NC(=O)Nc1ccc2c(c1)C(=O)N([C@@H](C)CO)C[C@H](C)[C@@H](CN(C)C(=O)CCC(F)(F)F)OCCCC[C@@H](C)O2,-45.6
COc1ccc(NC(=O)C2(C)Cc3c(-c4cccc(NC(C)=O)c4)ccnc3O2)cn1 (stereo unspecified),57.9*
COCC(=O)OCC(=O)Nc1cc(C(C)(C)C)nn1-c1ccccc1,-47.2
COc1cccc(-c2csc(N3CCN(C(=S)Nc4ccccc4Cl)CC3)n2)c1,66.7*
O=C(Cc1ccc(-n2cccc2)cc1)NCc1cccs1,58.1*
O=C(CN1CCC(N2CCCCC2)CC1)N1CCCc2ccccc21,81.5*
COc1ccc(C(=O)C(CN2CCOCC2)c2ccccc2)cc1F (stereo unspecified),-114.0
COCCOc1ccc(C(F)(F)F)cc1NC(=O)CN1C(=O)NC2(CCCc3ccccc32)C1=O (stereo unspecified),-54.6
O=C(NCC[C@@H]1CC[C@H](NS(=O)(=O)c2ccccc2)[C@@H](CO)O1)c1ccccc1F,-52.5
CC1(C)CC(=O)C(C=NCC(N)=O)=C(O)C1,-52.2
COc1cc(OC)c2c(-c3cccc(-c4cccc(C)c4)c3)cc(=O)oc2c1,59.8*
O=[N+]([O-])c1nn(-c2ccc(Cl)cc2)n(O)c1=NCc1ccncc1,-45.7
Cc1noc(C)c1NC(=O)Nc1cccc2c1O[C@H](CN(C)Cc1ccc(Oc3ccccc3)cc1)[C@H](C)CN([C@@H](C)CO)C2=O,-99.9
CCN(C(=O)CN1CCN(c2ccccc2O)CC1)c1c(N)n(Cc2ccccc2)c(=O)[nH]c1=O,-50.3
O=C(C[C@H]1CC[C@H](NC(=O)C2CCC2)[C@@H](CO)O1)NCC1CC1,-57.1
COC(=O)c1ccccc1N(C)S(=O)(=O)c1cc2c(cc1C)OCC(=O)N2,-43.8
COc1ccccc1-c1ccc(C2[C@@H]3CN(S(=O)(=O)c4ccc(C)cc4)C[C@H]2N3)cc1 (stereo partly specified),94.8*
C[C@@H]1CN([C@@H](C)CO)C(=O)c2cc(C3=CCCC3)cnc2O[C@@H]1CN(C)C(=O)Nc1cccc(F)c1,131.2*
CCCn1c(=O)c2ccccc2n2c(SCc3c(C(=O)OCC)oc4ccccc34)nnc12,-41.8
SMILES,PGC1a Ac signal
CCn1c(SCC(=O)Nc2ccc(OC)c(OC)c2)nnc1-c1cccs1,-41.3
CN1CCN(C(=O)CSc2nc(-c3cccs3)cc(-c3cccs3)c2C#N)CC1,60.9*
C=CCc1ccc(OCCCCNC(C)CC)c(OC)c1 (stereo unspecified),-26.3
CCOc1ccc(/C=C/C(=O)Oc2ccccc2)cc1,154.0*
O=C(OCc1nc(-c2ccccc2)oc1COC(=O)c1ccco1)c1ccco1,-44.0
COc1ccc(Cn2nnnc2CN(Cc2cc3ccc(C)cc3[nH]c2=O)C2CCCC2)cc1,-42.1
CO[C@H]1CN(C)C(=O)c2cc(NC(=O)c3ccccc3F)ccc2OC[C@@H](C)N(C(C)=O)C[C@@H]1C,-130.3
C[C@H]1CN([C@@H](C)CO)C(=O)c2cccc(NC(=O)c3nc4ccccc4s3)c2O[C@H]1CN(C)Cc1ccc(C(=O)Nc2ccccc2N)cc1,103.9*
CC1C(=O)NN=C1C(=O)N/N=C\C(Br)=C\c1ccccc1 (stereo unspecified),404.2*
N#Cc1cccc(-c2ccc([C@@H]3[C@@H]4CN(S(=O)(=O)c5ccc(-c6ccccc6)cc5)C[C@H]3N4)cc2)c1,-93.0
COc1ccc(-c2cc(C(F)(F)F)nc(S(C)(=O)=O)n2)cc1,66.3*
C[C@@H]1CN([C@@H](C)CO)C(=O)CCCn2nncc2CO[C@H]1CN(C)S(=O)(=O)c1ccc(Cl)cc1,-96.7
COc1ccc(C(=O)Nc2ccc3c4c(cccc24)CC3)cc1,-86.3
COc1ccc(S(=O)(=O)N2CCC(C(=O)N3CCC(C(N)=O)CC3)CC2)cc1Cl,-43.8
COc1ccc(C2c3[nH]c4ccccc4c3C[C@H]3C(=O)N(c4ccccc4C(=O)N4CCC[C@@H]4C(=O)O)C(=O)N23)cc1 (stereo partly specified),-44.1
O=C(Cn1c2ccccc2c(=O)c2ccccc21)N/N=C/c1cc([N+](=O)[O-])ccc1N1CCCCCC1,52.8*
Cc1ccc(C(=O)Nc2nc(=O)n(C(=O)CC(C)C)s2)cc1,-47.5
O=C(C[C@H]1C=C[C@H](NC(=O)Nc2ccc(C(F)(F)F)cc2)[C@@H](CO)O1)NCc1ccccn1,-43.5
CC1(C(=O)Nc2cccc(C#N)c2)CCN1C(=O)CCc1ccccc1 (stereo unspecified),-43.6
CCCCn1c(=O)[nH]c(=O)c2c1nc(-c1ccc(OCCC)c(OCC)c1)n2C,-52.5
c1csc(CNc2ncnc3ccc(-c4ccoc4)cc23)c1,-50.4
CCc1c(C(=O)NC2CCCCC2)[nH]c(C)c1C(C)=O,-93.4
CCC(=O)NCc1c(C)c(C)n(Cc2ccccc2)c1-n1cccc1,-43.1
CCOC(=O)c1oc2nc3c(cc2c1N)COC(C)(C)C3,63.1*
Cc1ccc(C2CC2c2n[nH]c(=S)n2-c2ccc(Cl)cc2)cc1 (stereo unspecified),-45.1
SMILES,PGC1a Ac signal
C[C@@H]1CN([C@H](C)CO)C(=O)c2cccc(NC(=O)c3nc4ccccc4s3)c2O[C@@H]1CN(C)CC1CCCCC1,-59.1
CCOC(=O)N1CCN(C(=O)c2cc(S(=O)(=O)N3CCCC3)cn2C)CC1,73.7*
COc1cccc(CN2C[C@@H]3N[C@H](C2)C3c2ccc(-c3cccc(C#N)c3)cc2)c1 (stereo partly specified),79.3*
O=C(NN=C1c2ccccc2-c2ccccc21)c1ccccc1Br,-66.1
O=S(=O)(c1ccc(-c2ccccc2)cc1)N1C[C@@H]2N[C@H](C1)[C@@H]2c1ccc(-c2cccnc2)cc1,-54.7
COc1ccc(Oc2c(Cl)cnn(-c3ccc(F)cc3)c2=O)cc1,81.4*
CS(=O)(=O)c1ncc(Cl)c(C(=O)Nc2ccc(N3CCOCC3)cc2)n1,80.9*
Cc1ccc2nsnc2c1NC(=O)c1ccc([N+](=O)[O-])o1,-44.0
C=CCN1C(=O)C(CC(=O)Nc2ccccc2F)S/C1=N\c1nccs1 (stereo unspecified),-48.6
CCOCCCNc1nc2c(c(=O)n(C)c(=O)n2C)n1CCCc1ccccc1,-40.3
Cc1ccc(-c2c(C#N)c(N)n(-c3ccccc3)c(=O)c2C#N)cc1,65.7*
O=C(N/N=C/C(Br)=C/c1ccccc1)c1n[nH]c2c1CCC2,72.4*
CC(=O)Nc1ccc(C(=O)OC2CCOC2=O)cc1 (stereo unspecified),-46.9
